The target in assay [1] is D(3) dopamine receptor (Rattus norvegicus) (UniProt P19020). The assay is described as follows: Inhibition of [3H]spiperone at D3 dopamine receptors on CHO cell membranes; 1000 nM. In kind it is cell-based. In a few lines: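 Cloned rat D3 receptor in stably transfected CHO cell membranes, filtration assay with [3H]spiperone (0.3 nM). Single concentration of 1000 nM in duplicate, given as mean % inhibition. Buffer 20 mM HEPES, 10 mM MgSO4, 150 mM NaCl, 1 mM EDTA pH 7.4, 1 h at room temperature. 3 µM haloperidol for nonspecific binding.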

Assay [2] concerns the target D(2) dopamine receptor (Rattus norvegicus) (UniProt P61169). As to the kind of experiment: Inhibition of [3H]-PNU-86170 binding at D2 dopamine receptors on CHO cell membranes; 1000 nM. The format is cell-based. The gist of the method: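 Single-point screen at 1000 nM in duplicate, reported as mean % inhibition. Rat D2 receptor stably expressed in CHO cell membranes, labelled with [3H]-PNU-86170 (2 nM). Buffer 20 mM HEPES/10 mM MgSO4 pH 7.4, 1 h at room temperature. Nonspecific binding defined by 3 µM haloperidol.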

A further assay has as its target D(2) dopamine receptor (Rattus norvegicus, UniProt P61169). The assay is described as follows: Affinity at D2 dopamine receptor on CHO cell membranes by [3H]PNU-86170 displacement. In a few lines: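 Cloned rat D2 receptor stably expressed in CHO cells; membranes from cell pellets disrupted in ice-cold 50 mM Tris/5 mM EDTA/5 mM EGTA pH 7.4 with graded centrifugation. [3H]-PNU-86170 (2 nM) competition, 11 concentrations in duplicate, 20 mM HEPES/10 mM MgSO4 pH 7.4, 1 h room temperature. Haloperidol 3 µM defines nonspecific binding. Filtration or SPA read-out; one-site fit IC50, Ki by Cheng-Prusoff.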

Assay [3] is filed under the species Rattus norvegicus. As to the kind of experiment: In vitro stability in rat hepatocytes relative to that of PNU-93385. The conditions noted are these: Hepatocyte. The format is functional. In a few lines: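 Compound incubated alongside reference PNU-93385. Metabolism followed by HPLC with UV detection. Intrinsic clearance is expressed relative to the reference to give relative metabolic stability.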

The target of a further assay is D(3) dopamine receptor (Rattus norvegicus, UniProt P19020). As to the kind of experiment: Affinity at rat D3 dopamine receptor on CHO cell membranes by [3H]spiperone displacement.
The target in assay [4] is T1, 5-hydroxytryptamine receptor 1A (Rattus norvegicus, UniProt P19327).
T1 sequence (P19327 whole entry): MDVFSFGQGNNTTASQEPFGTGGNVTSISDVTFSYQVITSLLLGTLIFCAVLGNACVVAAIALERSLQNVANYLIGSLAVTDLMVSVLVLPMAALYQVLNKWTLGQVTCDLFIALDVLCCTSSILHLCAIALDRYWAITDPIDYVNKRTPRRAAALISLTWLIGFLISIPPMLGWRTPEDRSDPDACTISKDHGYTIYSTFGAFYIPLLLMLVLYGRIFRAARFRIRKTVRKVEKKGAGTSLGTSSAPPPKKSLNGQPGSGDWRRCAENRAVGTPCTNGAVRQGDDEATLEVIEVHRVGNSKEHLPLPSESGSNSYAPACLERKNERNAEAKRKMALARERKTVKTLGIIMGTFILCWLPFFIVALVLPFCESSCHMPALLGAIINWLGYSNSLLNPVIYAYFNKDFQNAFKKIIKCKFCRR
The assay is described as follows: Binding affinity towards 5-hydroxytryptamine 1A receptor. In a few lines:
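Competition binding with [3H]-8-OH-DPAT at 5-HT1A sites in CHO cells expressing the cloned receptor. Affinity is given as Ki (nM) with SD or 95% CI. Compounds were first screened at 1 µmol/L in a monoaminergic/opioid/adrenergic receptor profile binding assay.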

Assay [5] deals with Rattus norvegicus. As to the kind of experiment: Inhibition of (+)-MK-801-induced hyperactivity in rats following 200 umol/kg i.p. The format is functional. The arrangement: scale not given: the % may be the effect or the level left. In a few lines:
(§1)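 Rats given (+)-MK-801 0.2 mg/kg sc plus test compound ip, 10-200 µmol/kg, in vehicle of 0.9% NaCl in 0.25% methylcellulose. Locomotor activity expressed as % of vehicle control ±SEM, 8-26 animals per group.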

Assay [6] concerns Rattus norvegicus. The assay is described as follows: Inhibition of (+)-MK-801-induced hyperactivity in rats following 10 uM/kg i.p. In kind it is functional. The arrangement: scale not given: the % may be the effect or the level left. In a few lines: as §1
For assay [7], the system named is Rattus norvegicus. The assay is described as follows: Inhibition of (+)-MK-801-induced hyperactivity in rats following 30 umol/kg i.p. In kind it is functional. The arrangement: scale not given: the % may be the effect or the level left. The gist of the method: as §1
In assay [8] the test system is Rattus norvegicus. As to the kind of experiment: Inhibition of (+)-MK-801-induced hyperactivity in rats following 100 umol/kg i.p. In kind it is functional. The arrangement: scale not given: the % may be the effect or the level left. In a few lines: as §1

The structures appear in SMILES notation. Where only a bound is given, the exact number is not on record here.

Consider 38 molecules from ChEMBL document CHEMBL1134329, “Dopamine D(3) receptor antagonists. 1. Synthesis and structure-activity relationships of 5,6-dimethoxy-N-alkyl- and N-alkylaryl-substituted 2-aminoindans” (J Med Chem, 2001).

Sequence of D(3) dopamine receptor (P19020 whole entry): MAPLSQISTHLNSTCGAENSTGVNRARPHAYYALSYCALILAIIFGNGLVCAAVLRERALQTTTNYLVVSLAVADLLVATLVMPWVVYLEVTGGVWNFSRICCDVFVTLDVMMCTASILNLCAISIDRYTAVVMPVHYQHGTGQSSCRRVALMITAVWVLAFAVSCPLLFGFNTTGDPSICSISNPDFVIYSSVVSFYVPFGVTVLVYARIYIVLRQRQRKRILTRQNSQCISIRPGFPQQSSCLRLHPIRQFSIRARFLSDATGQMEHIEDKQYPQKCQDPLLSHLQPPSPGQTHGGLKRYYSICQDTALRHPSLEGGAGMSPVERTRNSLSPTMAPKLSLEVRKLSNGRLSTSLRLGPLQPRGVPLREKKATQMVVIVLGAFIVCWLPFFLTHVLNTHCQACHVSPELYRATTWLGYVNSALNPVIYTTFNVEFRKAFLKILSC
Sequence of D(3) dopamine receptor (Rattus norvegicus) (P19020 whole entry): as above
Sequence of D(2) dopamine receptor (Rattus norvegicus) (P61169 whole entry): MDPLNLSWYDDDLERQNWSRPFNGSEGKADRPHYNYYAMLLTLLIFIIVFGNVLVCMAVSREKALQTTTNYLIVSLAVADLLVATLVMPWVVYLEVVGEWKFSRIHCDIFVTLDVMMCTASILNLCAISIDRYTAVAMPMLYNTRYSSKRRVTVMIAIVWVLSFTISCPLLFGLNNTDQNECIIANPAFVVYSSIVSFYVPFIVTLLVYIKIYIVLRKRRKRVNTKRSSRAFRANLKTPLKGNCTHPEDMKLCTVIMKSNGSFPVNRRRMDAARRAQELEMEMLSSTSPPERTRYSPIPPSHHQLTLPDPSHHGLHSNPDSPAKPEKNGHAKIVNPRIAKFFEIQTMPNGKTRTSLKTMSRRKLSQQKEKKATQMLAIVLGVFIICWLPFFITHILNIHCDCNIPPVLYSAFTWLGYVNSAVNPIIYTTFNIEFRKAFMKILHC
Sequence of D(2) dopamine receptor (P61169 whole entry): as above

By inhibition is commonly meant the change of the read-out against control, counted positive when it falls. Take `CCN(CC)C1Cc2cc(OC)c(OC)cc2C1`: the inhibition in assay [1] amounted to 20%; in assay [2], 9%.

What is called Ki is a measure of affinity in units of concentration, obtained from inhibition or displacement. As to `CCCN(CC)C1Cc2cc(OC)c(OC)cc2C1`, the Ki at D(2) dopamine receptor stood at 0.374 µM; on D(3) dopamine receptor, 0.065 µM. The Stability in the assay listed under Rattus norvegicus [3] came to 42%.

As to `CCCN(CCc1ccsc1)C1Cc2cc(OC)c(OC)cc2C1`, the inhibition constant (Ki) on D(2) dopamine receptor is 0.061 µM; on D(3) dopamine receptor, 0.014 µM. In the assay filed under Rattus norvegicus [3], this molecule displayed a Stability of 14%.

The molecule `COc1cc2c(cc1OC)CC(N(C)C)C2` had a Stability in the assay filed under Rattus norvegicus [3] of 59%. Further, the inhibition in assay [1] was determined as 26%; in assay [2] it was 19%.

Consider `COc1cc2c(cc1OC)CC(N(CC1CC1)CC1CC1)C2`, for which the Stability in the assay listed under Rattus norvegicus [3] was determined as 22%. Also, the inhibition in [1] amounted to 0%; in assay [2], 15%.

Regarding `COc1cc2c(cc1OC)CC(N)C2`, the results for the inhibition in assay [1] and in [2] were 0% and 2%, respectively.

Regarding `CCCN(CCc1ccc(OC)cc1)C1Cc2cc(OC)c(OC)cc2C1`, the figures for the inhibition constant (Ki) at D(2) dopamine receptor and at D(3) dopamine receptor were 0.163 µM and 0.039 µM, respectively. Further, the Stability in the assay filed under Rattus norvegicus [3] was 53%.

In the case of `CCCN(CCc1ccc(C(F)(F)F)cc1)C1Cc2cc(OC)c(OC)cc2C1`, the Ki at D(2) dopamine receptor was 0.31 µM; at D(3) dopamine receptor it was 0.034 µM.

Turning to `CCC(CC)NC1Cc2cc(OC)c(OC)cc2C1`, the inhibition in assay [1] and in assay [2] was 0% in each case.

For `COc1cc2c(cc1OC)CC(N(CCCF)CCCF)C2`, the Stability in the assay listed under Rattus norvegicus [3] came out at 8%. For the same molecule, the inhibition in [1] worked out at 3%.

`CCCN(CCC)C1Cc2cccc(OC)c2C1` (configuration not stated): the Ki at D(2) dopamine receptor was determined as 0.0042 µM; in assay [4] it was 0.0051 µM; at D(3) dopamine receptor it was 0.045 µM.

As for `CCCN(Cc1ccsc1)C1Cc2cc(OC)c(OC)cc2C1`, the Ki at D(2) dopamine receptor is 1.24 µM; at D(3) dopamine receptor it was 0.374 µM. In the assay filed under Rattus norvegicus [3], this molecule had a Stability of 15%.

For `CCCN(CCCF)C1Cc2cc(OC)c(OC)cc2C1`, the figures for the inhibitory constant (Ki) on D(2) dopamine receptor and at D(3) dopamine receptor were 1.84 µM and 0.342 µM, respectively. The molecule further displayed a Stability in the assay listed under Rattus norvegicus [3] of 9%.

Regarding `CCC(C)NC1Cc2cc(OC)c(OC)cc2C1` (configuration not stated), the inhibition in [1] turned out to be 0%; in assay [2], 4%.

Consider `CCCN(CCc1ccc(OC)c(OC)c1)C1Cc2cc(OC)c(OC)cc2C1`, for which the Ki at D(2) dopamine receptor was determined as 0.066 µM; on D(3) dopamine receptor, 0.029 µM.

In the assay listed under Rattus norvegicus [3], `CCCN(Cc1cccs1)C1Cc2cc(OC)c(OC)cc2C1` had a Stability of 35%. Further, the results for the inhibition in assay [1] and in assay [2] were 35% and 20%, respectively.

Regarding `CCCN(CCCc1ccccc1)C1Cc2cc(OC)c(OC)cc2C1`, the values for the inhibitory constant (Ki) on D(2) dopamine receptor and on D(3) dopamine receptor were 0.155 µM and 0.023 µM, respectively. In the assay listed under Rattus norvegicus [3], this molecule gave a Stability of 67%.

The molecule `CCCCN(CCCC)C1Cc2cc(OC)c(OC)cc2C1` displayed a Stability in the assay listed under Rattus norvegicus [3] of 13%. Further, in assay [2], the inhibition came to 22%. The molecule also yielded a Ki at D(3) dopamine receptor of 0.18 µM.

As to `CCCN(CCc1ccc(Br)cc1)C1Cc2cc(OC)c(OC)cc2C1`, the values for the inhibition constant Ki at D(2) dopamine receptor and at D(3) dopamine receptor were 0.097 µM and 0.022 µM, respectively.

With `CCCN(CCC)C1Cc2ccc(OC)cc2C1` (configuration not stated), the Ki was 0.263 µM on D(2) dopamine receptor and 0.084 µM on D(3) dopamine receptor.

As for `CCCN(CCC)C1Cc2ccc(O)cc2C1` (configuration not stated), the Ki at D(2) dopamine receptor was 0.053 µM; in assay [4], above 3 µM; on D(3) dopamine receptor, 0.014 µM.

Turning to `CCCN(CCC)C1Cc2cc(OC)c(OC)cc2C1` [PNU-99194A], the Ki at D(2) dopamine receptor amounted to 0.992 µM; on D(3) dopamine receptor, 0.031 µM. Also, the Control is reported as 143% with Rattus norvegicus [5], 583% with Rattus norvegicus [6], 447% with Rattus norvegicus [7] and 391% in the assay on Rattus norvegicus [8]. For the same molecule, the Stability in the assay listed under Rattus norvegicus [3] was 38%.

With `CCCN(CCC)C1Cc2cccc(O)c2C1` (configuration not stated), the Ki at D(2) dopamine receptor was determined as 0.0052 µM; in assay [4] it was 0.0195 µM; at D(3) dopamine receptor, 0.042 µM.

For the molecule `CCCN(CCc1cccc(N)c1)C1Cc2cc(OC)c(OC)cc2C1`, the figures for the Ki at D(2) dopamine receptor and on D(3) dopamine receptor were 0.162 µM and 0.045 µM, respectively.

For the molecule `CCCN1CC[C@H]2c3c(cccc3C(N)=O)CC[C@H]21`, the Stability in the assay listed under Rattus norvegicus [3] is 100%.

As for `CCCN(CCc1cccc(F)c1)C1Cc2cc(OC)c(OC)cc2C1`, the Ki at D(2) dopamine receptor came out at 0.125 µM; on D(3) dopamine receptor, 0.03 µM.

`COc1cc2c(cc1OC)CC(N1CCCCCC1)C2` came in with a Stability in the assay listed under Rattus norvegicus [3] of 32%. In addition, the inhibition was 3% in assay [1] and 2% in [2].

For the molecule `CCCN(CCc1ccccc1)C1Cc2cc(OC)c(OC)cc2C1`, the figures for the Ki on D(2) dopamine receptor and on D(3) dopamine receptor were 0.027 µM and 0.032 µM, respectively. In the assay listed under Rattus norvegicus [3], this molecule displayed a Stability of 12%.

With `CCCNC1Cc2cc(OC)c(OC)cc2C1`, the inhibition in [1] turned out to be 17%; in assay [2], 19%.

`COc1cc2c(cc1OC)CC(N1CCCC1)C2`: the inhibition stood at 4% in assay [1] and 13% in assay [2].

The molecule `CCCN(CCc1cccs1)C1Cc2cc(OC)c(OC)cc2C1` showed a Stability in the assay listed under Rattus norvegicus [3] of 26%. In addition, the inhibition in assay [2] turned out to be 86%. Further, the Ki on D(3) dopamine receptor is 0.078 µM.

Take `C=CCN(CC=C)C1Cc2cc(OC)c(OC)cc2C1`: the Stability in the assay listed under Rattus norvegicus [3] is 13%. The inhibition came out at 12% in [1] and 19% in assay [2].

Turning to `CCCN(CCc1ccc(C(N)=O)cc1)C1Cc2cc(OC)c(OC)cc2C1`, the values for the Ki on D(2) dopamine receptor and on D(3) dopamine receptor were 0.123 µM and 0.042 µM, respectively.

The molecule `COc1cc2c(cc1OC)CC(N1CCOCC1)C2` returned a Stability in the assay filed under Rattus norvegicus [3] of 41%. The inhibition in assay [1] is -2%; in assay [2] it was 10%.

Consider `CCCN(CC1CC1)C1Cc2cc(OC)c(OC)cc2C1`, for which the Stability in the assay listed under Rattus norvegicus [3] was found to be 23%.

Regarding `CCCN(CCc1cccnc1)C1Cc2cc(OC)c(OC)cc2C1`, the Ki on D(2) dopamine receptor was determined as 0.286 µM; at D(3) dopamine receptor, 0.134 µM.

Consider `CCCN(C(C)CC)C1Cc2cc(OC)c(OC)cc2C1` (configuration not stated), for which the inhibition in assay [1] came out at 16%; in assay [2], 2%.

For the molecule `CCCN(CCc1csc(N)n1)C1Cc2cc(OC)c(OC)cc2C1`, the Ki worked out at 0.265 µM on D(2) dopamine receptor and 0.136 µM on D(3) dopamine receptor.
